Results on three molecules are retold here after ChEMBL document CHEMBL2029239, “Identification, design and biological evaluation of bisaryl quinolones targeting Plasmodium falciparum type II NADH:quinone oxidoreductase (PfNDH2)” (J Med Chem, 2012).

SMILES strings stand for the structures.

Assay type in all cases: functional
Set-up in all cases: scale not given: the % may be the effect or the level left

Test [1] concerns Plasmodium berghei. The test can be described thus: Antimalarial activity against Plasmodium berghei infected in CD1 mouse assessed as decrease in parasitemia at 20 mg/kg, po administered using Na2CO3 vehicle measured on day 4 relative to control. The method, boiled down: (§1)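 Peters' standard 4-day suppressive test in male CD-1 mice infected with Plasmodium berghei by intraperitoneal injection. Compound given orally at 20 mg/kg, with 5 mice per group. Read-out is % parasite clearance on day 4. Vehicles were SSV (often as suspensions), DET (fully dissolved) or sodium carbonate solution, as specified in each line.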

In test [2] the test system is Plasmodium berghei. Description: Antimalarial activity against Plasmodium berghei infected in CD1 mouse assessed as decrease in parasitemia at 20 mg/kg, po administered using 5% DMSO and 5% EtOH in tetraglycol vehicle measured on day 4 relative to control. The method, boiled down: as §1
Test [3] deals with Plasmodium berghei. The test can be described thus: Antimalarial activity against Plasmodium berghei infected in CD1 mouse assessed as decrease in parasitemia at 20 mg/kg, po administered using standard suspension vehicle measured on day 4 relative to control. The method, boiled down: as §1

For the molecule `Cc1c(-c2ccc(Cc3ccc(OC(F)(F)F)cc3)cc2)nc2cc(Cl)ccc2c1OP(=O)(O)O`, in the test with Plasmodium berghei [1], the Activity is listed as 100%.

`Cc1c(-c2ccc(Cc3ccc(OC(F)(F)F)cc3)cc2)nc2cc(Cl)ccc2c1OC(=O)N1CCOCC1`: the Activity in the test with Plasmodium berghei [1] stood at 100%.

`O=C1C(O)=C([C@H]2CC[C@H](c3ccc(Cl)cc3)CC2)C(=O)c2ccccc21` [ATOVAQUONE]: the Activity with Plasmodium berghei [2] and in the test on Plasmodium berghei [3] was 100% in each case.
